Experimental findings from the RNAGym collection of RNA variant scans (doi:10.1126/science.aae0568) are described below.

This sample holds only a part of the variants without activity.

Sequences and labels used below:
B1: tRNA (parent)
chain: GUUCCGUUGGCGUAAUGGUAACGCGUCUCCCUCCUAAGGAGAAGACUGCGGGUUCGAGUCCCGUACGGAACG

The variants in this series derive from B1. Briefly: yeast fitness relative to wild type (ratio to wild type); higher = fitter; tRNA-Arg(CCU), competitive growth, 37 C, YPD. Summed up: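 For this measurement, the tRNA-Arg(CCU) gene was varied by chemical synthesis at a 3% per-site mutation rate across 69 sites, and each variant was placed at the native genomic locus in Saccharomyces cerevisiae. The pooled strains went through a 24-hour competition in YPD at 37°C in six parallel replicates, with amplicons from start and end populations read by 100-nucleotide paired-end sequencing. Darwinian fitness relative to wild type followed from the change in each genotype's frequency. Genotypes needed ≥ 100 starting reads, and estimates < 0.5 were set to 0.5.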
Turning to C31U G48C A69C, the yeast fitness was found to be 0.67.
Regarding C31U A42G G50A, the yeast fitness turned out to be 0.629.
As to C31G U32A, the yeast fitness came out at 0.766.
In the case of C31G U32G it was 0.556; in that of C31U A37G, 0.69; in that of C31U A37U, 0.744.
In the case of C31U A42C G44A A45U it was 0.55; in that of C31U C34A A36G G38C A69U, not above 0.5; in that of C31G C33G C49U C60G C66A, not above 0.5.
To U32A C33G C66U A69U belongs not above 0.5; to C31U C49G C61A, not above 0.5; to C31U C46U G51A A65C, 0.643.
For U32A C34A A65C, the yeast fitness stood at 0.523.
To C31U C49U C66A G67A belongs not above 0.5; to C31G C49U, 0.92.
To C31G C49A belongs 0.734.
In the case of C31U C66U G67A it was 0.596; in that of C31U A36C G38A, 0.558.
C31U A40U: the yeast fitness came out at 0.975.
To C31U A40G belongs 0.786; to C31U A40C, 0.937.
In the case of U32A G38A A57U it was 0.557.
To C31G C34U C46U G56A G63A belongs not above 0.5; to C31U G44C A69C, 0.585.
Take C31U G44C A69U: the yeast fitness stood at 0.634.
To C31U U32C C34U A57C belongs not above 0.5.
In the case of C31G G44U A70C it was not above 0.5; in that of C31U C61U C66A, not above 0.5; in that of C31G U53A, 0.694.
To U32A C34U C55G C62U G68C belongs not above 0.5; to C31G C61U G68A, not above 0.5.
Turning to C31U C33A A69U, the yeast fitness was not above 0.5.
In the case of U32A A37G G48A C60G G68A it was not above 0.5; in that of C31G C66G A69G, 0.545.
To U32A A37U A45C belongs not above 0.5; to C31U C46U, 1.02; to C31G C33A G48C, not above 0.5.
In the case of C31U C33A C46A it was 0.596; in that of C31G C34U G38A, 0.53.
Turning to C31U A36U G51A A70U, the yeast fitness stood at 0.693.
As to C31U A42G C62U, the yeast fitness stood at 0.583.
In the case of U32A A40G G50A C61G it was 0.787; in that of C31U G41C A43C G48A C60G, not above 0.5.
To C31U U59A G63A belongs 0.683.
In the case of C31G C62A A70C it was 0.54.
For C31U C34A A40G, the yeast fitness was not above 0.5.
To C31G C61U G67A belongs not above 0.5; to U32A A65G, 0.719; to C31G C33U A37C A70U, not above 0.5.
In the case of C31G U32C A37U A69C it was not above 0.5; in that of C31U C66U A69U, 0.807; in that of C31G C66A, 0.702.
To U32A A42G belongs 0.655.
Regarding C31G C61A G67C, the yeast fitness is not above 0.5.
To C31G G63C belongs 0.614; to U32A A45U U54G, not above 0.5; to C31U G50C, 0.955.
To C31U C61G belongs 0.707; to C31U C61A, 0.726; to C31U C61U, 0.93.
To C31U belongs 0.986; to U32A C46U, 0.623.
For U32A C46A, the yeast fitness was determined as 0.683.
To C31G C33G C34U G68A belongs 0.603; to C31U A40C C46G, 0.744; to C31G U64G, 0.714.
To C31G U64C belongs 0.777; to U32A A42U U54C, not above 0.5; to C31U A69U, 0.999.
C31U A69G: the yeast fitness stood at 0.924.
In the case of C31G G52C A57U it was 0.599; in that of U32A C33A C46G, not above 0.5.
To C31U A65U G68U belongs 0.699; to C31G C33G A70U, not above 0.5; to C31U U54G, 0.535.
In the case of C31G U47A it was 0.847; in that of U32A A43U, 0.879.
As for U32A A43G, the yeast fitness was determined as 0.666.
To C31G C33U A42G U64C A65G belongs not above 0.5.
In the case of C31U G41A it was 0.959; in that of C31U U32A C61U, 0.627; in that of C31G G39A A70G, 0.553.
In the case of C31G C34U C55U G63A it was not above 0.5.
For C31U C60A A69U, the yeast fitness was determined as 0.506.
To C31U G67A belongs 0.97; to C31U G67U, 0.952; to C31U A36G A57U, not above 0.5.
In the case of C31U G48A G56U A65G it was not above 0.5; in that of C31G C55A, 0.605; in that of C31U G38A A40C G68C A70U, not above 0.5.
As to U32A A40C A69C, the yeast fitness is 0.562.
To C31U A40G A70U belongs 0.55.
In the case of C31G G58A it was 0.785; in that of C31G U32A C49U C62A, not above 0.5; in that of C31U U47A C61U A70C, not above 0.5.
To C31U A40U A70U belongs 0.7.
As for C31U G68U A69U, the yeast fitness amounted to 0.615.
To C31U A45C U47C A70U belongs not above 0.5; to C31U U32A U35C, 0.593.
In the case of C31G G38A U54A it was not above 0.5; in that of C31G C33A C66A, 0.734; in that of C31G U32A U53G, 0.646.
For C31U G38A, the yeast fitness was 0.81.
In the case of U32A C33G C46U it was not above 0.5; in that of C31U C33G A65C G68A A69U, not above 0.5.
Turning to C31U G68U, the yeast fitness came to 0.846.
In the case of C31U A45U C46G, the yeast fitness was 0.94.
Regarding C31U U64G, the yeast fitness was determined as 0.775.
With C31U U64C, the yeast fitness worked out at 0.817.
In the case of U32A A70G it was 0.841.
To C31U A40G C61G belongs not above 0.5; to C31G G41C G50C, 0.533; to C31G G56C, 0.632.
To C31G G56C C61A belongs not above 0.5.
In the case of C31G G44C A69C, the yeast fitness was 0.611.
To C31U G63A belongs 1.14.
C31U C33A: the yeast fitness is 0.585.
With C31G G58C G67C, the yeast fitness was 0.533.
To U32A C33A A43U C55U belongs not above 0.5; to C31U A37G A45C A70C, not above 0.5.
In the case of C31U A37C G63A it was not above 0.5; in that of C31G C33U U54G C55A, not above 0.5.
In the case of C31G C34U G56A G58C, the yeast fitness is not above 0.5.
To C31U C46G A69U belongs 0.731.
To C31G C34U A57U belongs 0.561; to C31G G48C G58A, 0.821.
To C31U A42C G67A belongs 0.628; to C31U G58A, 0.965; to U32A C49G C55U, not above 0.5.
With C31U U32G, the yeast fitness was determined as 0.662.
Regarding C31U U32A, the yeast fitness was found to be 0.661.
To C31G G51C C66U belongs 0.566; to U32A C61G, 0.526; to U32A C61U, 0.855.
To C31U C49U C61G belongs 0.638.
In the case of C31G C34G A36G C66A it was not above 0.5.
In the case of C31U G58A U59A, the yeast fitness amounted to 0.672.
To C31U U54G C55U belongs 0.566.
In the case of C31U U35C U47A it was not above 0.5; in that of U32A A45C G48A, 0.509; in that of C31G G51C, 0.756.
On to U32A C34G G68A A69U A70U, for which the yeast fitness was not above 0.5.
To C31U U32C G41C G68U belongs not above 0.5.
To C31U C55G U59A belongs not above 0.5.
C31U C33U A37C C55U: the yeast fitness was not above 0.5.
To C31U C34A A40G U59A belongs 0.566.
For the variant C31G C33U A37C A65U, the yeast fitness was 0.538.
For C31G C49G C62U G67C, the yeast fitness was not above 0.5.
In the case of C31U U47G G67C it was not above 0.5.
Regarding C31U A37C A43U G50C A69U, the yeast fitness is not above 0.5.
In the case of C31U C33G C61A it was 0.65; in that of C31U A40C G56A A57U, not above 0.5; in that of C31U A45U C55U, not above 0.5.
For U32A A36G G39C G50A U64C, the yeast fitness is not above 0.5.
To C31U C46A A65C belongs 0.73; to C31U A40U C66A, not above 0.5.
In the case of C31U C34U A57C it was not above 0.5; in that of C31U A57C G58A A69G, 0.554.
In the case of U32A C33U A40C, the yeast fitness worked out at 0.661.
In the case of C31U A43C it was 1.17.
As to C31U A43U, the yeast fitness was determined as 1.11.
With C31G U47G C49G C60U C62G, the yeast fitness was not above 0.5.
In the case of C31U A43C U54C A65C it was not above 0.5; in that of C31G C60G C62U G68A, not above 0.5; in that of C31G U32C G39C, 0.507.
As to C31G C34U A40C C66A, the yeast fitness was not above 0.5.
In the case of U32A A43C C49A it was 0.542.
